Assay results as given in article PMC8865112 (Journal of Enzyme Inhibition and Medicinal Chemistry, 2022).

Experiments:
A549/DDP [1] = assay: CCK-8 cell growth and sensitisation to DDP; assay type: cell-based, human
Method in brief: (§1)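 Exponential-phase cells were trypsinised, diluted to 5 × 10^7/l and plated, then cultured 24 h at 37 °C. Test compound was added where indicated (DMF <0.2%), and DDP (saline stock 5.0 mM) was added 1 h later. After 72 h at 37 °C, CCK-8 was applied for 2 h and A450 was read. Live cells were calculated as % of the no-DDP, no-inhibitor control. Done in triplicate.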

SGC7901/DDP [2] = assay: CCK-8 cell growth and sensitisation to DDP; assay type: cell-based, human
Method in brief: as §1

SK-OV-3/DDP = assay: CCK-8 cell growth and sensitisation to DDP; assay type: cell-based, human; conditions: SK-OV-3/DDP cells versus SK-OV-3 cells
Method in brief: as §1

COC1/DDP = assay: CCK-8 cell growth and sensitisation to DDP; assay type: cell-based, human
Method in brief: as §1

A549/DDP [3] = assay: Apoptosis percentages; assay type: cell-based, human; conditions: DDP alone 2.0 μM, EDEA alone 1.0 and 2.0 μM
SGC7901/DDP [4] = assay: Apoptosis percentages; assay type: cell-based, human; conditions: DDP alone 2.0 μM, EDEA alone 1.0 and 2.0 μM
drug-resistant cancers = conditions: cited from earlier work

SMILES | IC50 value of DDP in resistant versus parental cells (A549/DDP [1]) | IC50 value of DDP in resistant versus parental cells (SGC7901/DDP [2]) | IC50 value of DDP in resistant versus parental cells (SK-OV-3/DDP) | IC50 value of DDP in resistant versus parental cells (COC1/DDP) | effect of single agent on apoptosis percentages (A549/DDP [3]) | effect of single agent on apoptosis percentages (SGC7901/DDP [4]) | level that sensitised drug-resistant cancers to DDP in vitro (drug-resistant cancers)
N.N.[Cl][Pt][Cl] [DDP, cisplatin] | ~7 fold | ~3 fold | ~4 fold | ~4 fold | did not greatly alter | did not greatly alter | –
C=C(CC)C(=O)c1ccc(OCC(=O)O)c(Cl)c1Cl [EAA, ethacrynic acid] | – | – | – | – | – | – | ~20 µM
